Reference: ChEMBL document CHEMBL4689842, “EUbOPEN Chemogenomics Library wave 1” (2021)

Tested on: Fibroblast
Test: Multiplex assay against human fibroblast
Format: toxicity, cell-based
Procedure, shortened: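 At seeding, live cells were stained with Hoechst33342, BioTracker Green Microtubule Cytoskeleton Dye, MitoTracker Red and Annexin V Alexa Fluor 680. After compound addition they were imaged on a CQ1 microscope at 37°C and 5% CO2, and CellPathfinder machine-learning gating sorted them into Hoechst high-intensity objects or normal cells, with normal cells further split into healthy, pyknosed or fragmented nuclei and pyknosed cells into mitotic or apoptotic. Tubulin, mitochondrial-mass and membrane-permeability phenotypes are given as per cents of cells with healthy nuclei.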

[1] = 12 h, 1 µM, compound concentration 1 uM, replicate 1
[2] = 12 h, 1 µM, compound concentration 1 uM, replicate 2
[3] = 12 h, 10 µM, compound concentration 10 uM, replicate 1
[4] = 12 h, 10 µM, compound concentration 10 uM, replicate 2
[5] = 24 h, 1 µM, compound concentration 1 uM, replicate 1
[6] = 24 h, 1 µM, compound concentration 1 uM, replicate 2
[7] = 24 h, 10 µM, compound concentration 10 uM, replicate 1
[8] = 24 h, 10 µM, compound concentration 10 uM, replicate 2
[9] = 48 h, 1 µM, compound concentration 1 uM, replicate 1
[10] = 48 h, 1 µM, compound concentration 1 uM, replicate 2
[11] = 48 h, 10 µM, compound concentration 10 uM, replicate 1
[12] = 48 h, 10 µM, compound concentration 10 uM, replicate 2

## Cc1c[nH]c2nccc(Oc3c(F)cc(Nc4cc(Cl)nc(N)n4)cc3F)c12 [BAY-549]
[1]
  Population Apoptotic (%): 54%
  Population Fragmented Nuclei (%): 25%
  Population Healthy Nuclei (%): 41%
  Population Hoechst High Intensity Objects (%): 12%
  Population Membrane Permeable-Phenotype (%): 32%
  Population Mitochondria Different-Phenotype (%): 3%
  Population Mitotic Cells (%): 46%
  Population Normal (%): 87%
  Population Pyknosed Nuclei (%): 33%
  Population Tubulin-Different-Phenotype (%): 38%
  Total Cell Count: 172
[2]
  Population Apoptotic (%): 44%
  Population Fragmented Nuclei (%): 12%
  Population Healthy Nuclei (%): 73%
  Population Hoechst High Intensity Objects (%): 5%
  Population Membrane Permeable-Phenotype (%): 4%
  Population Mitochondria Different-Phenotype (%): 6%
  Population Mitotic Cells (%): 55%
  Population Normal (%): 94%
  Population Pyknosed Nuclei (%): 14%
  Population Tubulin-Different-Phenotype (%): 12%
  Total Cell Count: 68
[3]
  Population Apoptotic (%): 66%
  Population Fragmented Nuclei (%): 23%
  Population Healthy Nuclei (%): 31%
  Population Hoechst High Intensity Objects (%): 10%
  Population Membrane Permeable-Phenotype (%): 21%
  Population Mitochondria Different-Phenotype (%): 0%
  Population Mitotic Cells (%): 33%
  Population Normal (%): 90%
  Population Pyknosed Nuclei (%): 45%
  Population Tubulin-Different-Phenotype (%): 21%
  Total Cell Count: 130
[4]
  Population Apoptotic (%): 40%
  Population Fragmented Nuclei (%): 17%
  Population Healthy Nuclei (%): 65%
  Population Hoechst High Intensity Objects (%): 6%
  Population Membrane Permeable-Phenotype (%): 7%
  Population Mitochondria Different-Phenotype (%): 10%
  Population Mitotic Cells (%): 60%
  Population Normal (%): 93%
  Population Pyknosed Nuclei (%): 17%
  Population Tubulin-Different-Phenotype (%): 10%
  Total Cell Count: 62
[5]
  Population Apoptotic (%): 50%
  Population Fragmented Nuclei (%): 32%
  Population Healthy Nuclei (%): 40%
  Population Hoechst High Intensity Objects (%): 10%
  Population Membrane Permeable-Phenotype (%): 26%
  Population Mitochondria Different-Phenotype (%): 9%
  Population Mitotic Cells (%): 50%
  Population Normal (%): 89%
  Population Pyknosed Nuclei (%): 27%
  Population Tubulin-Different-Phenotype (%): 34%
  Total Cell Count: 170
[6]
  Population Apoptotic (%): 46%
  Population Fragmented Nuclei (%): 8%
  Population Healthy Nuclei (%): 71%
  Population Hoechst High Intensity Objects (%): 3%
  Population Membrane Permeable-Phenotype (%): 5%
  Population Mitochondria Different-Phenotype (%): 7%
  Population Mitotic Cells (%): 53%
  Population Normal (%): 96%
  Population Pyknosed Nuclei (%): 20%
  Population Tubulin-Different-Phenotype (%): 18%
  Total Cell Count: 77
[7]
  Population Apoptotic (%): 70%
  Population Fragmented Nuclei (%): 44%
  Population Healthy Nuclei (%): 30%
  Population Hoechst High Intensity Objects (%): 21%
  Population Membrane Permeable-Phenotype (%): 13%
  Population Mitochondria Different-Phenotype (%): 13%
  Population Mitotic Cells (%): 30%
  Population Normal (%): 78%
  Population Pyknosed Nuclei (%): 25%
  Population Tubulin-Different-Phenotype (%): 33%
  Total Cell Count: 152
[8]
  Population Apoptotic (%): 71%
  Population Fragmented Nuclei (%): 12%
  Population Healthy Nuclei (%): 62%
  Population Hoechst High Intensity Objects (%): 5%
  Population Membrane Permeable-Phenotype (%): 11%
  Population Mitochondria Different-Phenotype (%): 20%
  Population Mitotic Cells (%): 28%
  Population Normal (%): 94%
  Population Tubulin-Different-Phenotype (%): 20%
  Total Cell Count: 59
[9]
  Population Apoptotic (%): 66%
  Population Fragmented Nuclei (%): 41%
  Population Healthy Nuclei (%): 46%
  Population Hoechst High Intensity Objects (%): 14%
  Population Membrane Permeable-Phenotype (%): 13%
  Population Mitochondria Different-Phenotype (%): 1%
  Population Mitotic Cells (%): 33%
  Population Normal (%): 85%
  Population Pyknosed Nuclei (%): 12%
  Population Tubulin-Different-Phenotype (%): 19%
  Total Cell Count: 170
[10]
  Population Apoptotic (%): 100%
  Population Fragmented Nuclei (%): 26%
  Population Healthy Nuclei (%): 72%
  Population Hoechst High Intensity Objects (%): 11%
  Population Membrane Permeable-Phenotype (%): 10%
  Population Mitotic Cells (%): 0%
  Population Normal (%): 88%
  Population Pyknosed Nuclei (%): 0%
  Population Tubulin-Different-Phenotype (%): 5%
  Total Cell Count: 184
[11]
  Population Apoptotic (%): 80%
  Population Fragmented Nuclei (%): 56%
  Population Healthy Nuclei (%): 29%
  Population Hoechst High Intensity Objects (%): 20%
  Population Membrane Permeable-Phenotype (%): 16%
  Population Mitochondria Different-Phenotype (%): 16%
  Population Mitotic Cells (%): 20%
  Population Normal (%): 79%
  Population Pyknosed Nuclei (%): 13%
  Population Tubulin-Different-Phenotype (%): 23%
  Total Cell Count: 180
[12]
  Population Apoptotic (%): 57%
  Population Fragmented Nuclei (%): 50%
  Population Healthy Nuclei (%): 45%
  Population Hoechst High Intensity Objects (%): 17%
  Population Membrane Permeable-Phenotype (%): 5%
  Population Mitochondria Different-Phenotype (%): 10%
  Population Mitotic Cells (%): 42%
  Population Normal (%): 82%
  Population Pyknosed Nuclei (%): 3%
  Population Tubulin-Different-Phenotype (%): 6%
  Total Cell Count: 239

## Cc1cccc(CN2CCN(C(c3ccccc3)c3ccc(Cl)cc3)CC2)c1.Cl.Cl (stereo not given)
[1]
  Population Apoptotic (%): 64%
  Population Fragmented Nuclei (%): 22%
  Population Healthy Nuclei (%): 48%
  Population Hoechst High Intensity Objects (%): 22%
  Population Membrane Permeable-Phenotype (%): 34%
  Population Mitochondria Different-Phenotype (%): 8%
  Population Mitotic Cells (%): 35%
  Population Normal (%): 77%
  Population Pyknosed Nuclei (%): 29%
  Population Tubulin-Different-Phenotype (%): 44%
  Total Cell Count: 134
[2]
  Population Apoptotic (%): 0%
  Population Fragmented Nuclei (%): 16%
  Population Healthy Nuclei (%): 79%
  Population Hoechst High Intensity Objects (%): 8%
  Population Membrane Permeable-Phenotype (%): 4%
  Population Mitochondria Different-Phenotype (%): 26%
  Population Mitotic Cells (%): 100%
  Population Normal (%): 91%
  Population Pyknosed Nuclei (%): 3%
  Population Tubulin-Different-Phenotype (%): 23%
  Total Cell Count: 48
[3]
  Population Apoptotic (%): 61%
  Population Fragmented Nuclei (%): 26%
  Population Healthy Nuclei (%): 38%
  Population Hoechst High Intensity Objects (%): 11%
  Population Membrane Permeable-Phenotype (%): 15%
  Population Mitochondria Different-Phenotype (%): 45%
  Population Mitotic Cells (%): 38%
  Population Normal (%): 88%
  Population Pyknosed Nuclei (%): 34%
  Population Tubulin-Different-Phenotype (%): 90%
  Total Cell Count: 127
[4]
  Population Apoptotic (%): 50%
  Population Fragmented Nuclei (%): 14%
  Population Healthy Nuclei (%): 72%
  Population Hoechst High Intensity Objects (%): 6%
  Population Membrane Permeable-Phenotype (%): 6%
  Population Mitochondria Different-Phenotype (%): 61%
  Population Mitotic Cells (%): 50%
  Population Normal (%): 93%
  Population Pyknosed Nuclei (%): 13%
  Population Tubulin-Different-Phenotype (%): 47%
  Total Cell Count: 58
[5]
  Population Apoptotic (%): 75%
  Population Fragmented Nuclei (%): 21%
  Population Healthy Nuclei (%): 56%
  Population Hoechst High Intensity Objects (%): 26%
  Population Membrane Permeable-Phenotype (%): 34%
  Population Mitochondria Different-Phenotype (%): 5%
  Population Mitotic Cells (%): 25%
  Population Normal (%): 73%
  Population Pyknosed Nuclei (%): 21%
  Population Tubulin-Different-Phenotype (%): 40%
  Total Cell Count: 125
[6]
  Population Apoptotic (%): 80%
  Population Fragmented Nuclei (%): 18%
  Population Healthy Nuclei (%): 73%
  Population Hoechst High Intensity Objects (%): 10%
  Population Membrane Permeable-Phenotype (%): 11%
  Population Mitochondria Different-Phenotype (%): 13%
  Population Mitotic Cells (%): 20%
  Population Normal (%): 89%
  Population Pyknosed Nuclei (%): 8%
  Population Tubulin-Different-Phenotype (%): 22%
  Total Cell Count: 47
[7]
  Population Apoptotic (%): 66%
  Population Fragmented Nuclei (%): 29%
  Population Healthy Nuclei (%): 44%
  Population Hoechst High Intensity Objects (%): 14%
  Population Membrane Permeable-Phenotype (%): 16%
  Population Mitochondria Different-Phenotype (%): 40%
  Population Mitotic Cells (%): 33%
  Population Normal (%): 85%
  Population Pyknosed Nuclei (%): 26%
  Population Tubulin-Different-Phenotype (%): 86%
  Total Cell Count: 132
[8]
  Population Apoptotic (%): 11%
  Population Fragmented Nuclei (%): 10%
  Population Healthy Nuclei (%): 77%
  Population Hoechst High Intensity Objects (%): 5%
  Population Membrane Permeable-Phenotype (%): 5%
  Population Mitochondria Different-Phenotype (%): 63%
  Population Mitotic Cells (%): 88%
  Population Normal (%): 94%
  Population Pyknosed Nuclei (%): 12%
  Population Tubulin-Different-Phenotype (%): 45%
  Total Cell Count: 67
[9]
  Population Apoptotic (%): 66%
  Population Fragmented Nuclei (%): 30%
  Population Healthy Nuclei (%): 58%
  Population Hoechst High Intensity Objects (%): 18%
  Population Membrane Permeable-Phenotype (%): 20%
  Population Mitochondria Different-Phenotype (%): 3%
  Population Mitotic Cells (%): 33%
  Population Normal (%): 81%
  Population Pyknosed Nuclei (%): 10%
  Population Tubulin-Different-Phenotype (%): 30%
  Total Cell Count: 136
[10]
  Population Apoptotic (%): 87%
  Population Fragmented Nuclei (%): 24%
  Population Healthy Nuclei (%): 68%
  Population Hoechst High Intensity Objects (%): 9%
  Population Membrane Permeable-Phenotype (%): 6%
  Population Mitochondria Different-Phenotype (%): 7%
  Population Mitotic Cells (%): 12%
  Population Normal (%): 90%
  Population Pyknosed Nuclei (%): 7%
  Population Tubulin-Different-Phenotype (%): 44%
  Total Cell Count: 124
[11]
  Population Apoptotic (%): 57%
  Population Fragmented Nuclei (%): 39%
  Population Healthy Nuclei (%): 54%
  Population Hoechst High Intensity Objects (%): 12%
  Population Membrane Permeable-Phenotype (%): 16%
  Population Mitochondria Different-Phenotype (%): 25%
  Population Mitotic Cells (%): 42%
  Population Normal (%): 87%
  Population Pyknosed Nuclei (%): 6%
  Population Tubulin-Different-Phenotype (%): 79%
  Total Cell Count: 124
[12]
  Population Apoptotic (%): 50%
  Population Fragmented Nuclei (%): 42%
  Population Healthy Nuclei (%): 52%
  Population Membrane Permeable-Phenotype (%): 9%
  Population Mitochondria Different-Phenotype (%): 34%
  Population Mitotic Cells (%): 50%
  Population Pyknosed Nuclei (%): 5%
  Population Tubulin-Different-Phenotype (%): 88%
  Total Cell Count: 133
